Measurements collected from several papers.
TEK: Angiopoietin-1 receptor (TEK, Homo sapiens, UniProt Q02763)
TEK R849W: Angiopoietin-1 receptor (TEK, Homo sapiens, UniProt Q02763, R849W)

| Compound | target | test | conditions | endpoint | result |
| --- | --- | --- | --- | --- | --- |
| CNCc1ccc(-c2cc(-c3nc(-c4ccc(S(=O)(=O)C(C)C)cc4)cnc3N)on2)cc1 | TEK | enzyme activity, inhibitor | 0.4 µM | inhibition | 0% |
| Cc1noc([C@H]2C[C@@H](c3ccc(C(F)(F)F)cc3)CN(C(=O)N3CCS(=O)(=O)C3)C2)n1 | TEK | cell-free assay, competition with immobilised ligand | 1 µM | remaining binding | 100% |
| COc1cc(Nc2cnc(C#N)c(O[C@H](C)CN(C)C)n2)ncc1-c1cnn(C)c1 | TEK | enzyme activity, inhibitor, radiometric | 1 µM | remaining activity | 102% |
| CNC(=O)c1cc2c(Oc3ccc(NC(=O)C4(C(=O)Nc5ccc(F)cc5)CC4)cc3)ccnc2cc1OC | TEK | enzyme activity, inhibitor, radiometric | 1 µM | inhibition | 99% |
| Cc1ccc(Nc2nccc(N(C)c3ccc4c(C)n(C)nc4c3)n2)cc1S(N)(=O)=O | TEK | cell-free assay | 0.5 µM | remaining signal | 69.3% |
| Cn1cc(Cl)c2c(Oc3c(F)cc(Nc4cc(Cl)nc(N)n4)cc3F)ccnc21 | TEK | cell-free assay, competition with immobilised ligand | 0.1 µM | remaining binding | 100% |
| COc1cc2ncnc(Nc3ccc(Oc4ccccc4)c(C)c3C)c2cc1OC | TEK | enzyme activity, inhibitor | 1 µM | inhibition | 6% |
| CCOCCn1cc(C(=O)Nc2ccc(-n3nc(-c4cccnc4)cc3C(F)(F)F)cn2)ccc1=O | TEK | cell-free assay, competition with immobilised ligand | 1 µM | remaining binding | 87% |
| Cc1sc(C(=O)NC2COC2)cc1-n1cc(NC(=O)Nc2c(F)cccc2Cl)cn1 | TEK | enzyme activity, inhibitor | 10 µM | remaining activity | 86.6% |
| Cc1ccc(C(=O)Nc2ccc(CN3CCN(C)CC3)c(C(F)(F)F)c2)cc1C#Cc1cnc2cccnn12 | TEK | cell-free assay | 23.5 nM | remaining signal | 5.2% |
| CCCCN(CCCC)C(=O)CN1C[C@@H](c2cc(OC)c3c(c2)OCO3)[C@H](C(=O)O)[C@H]1CC(C)(C)CCC | TEK | cell-free assay, competition with immobilised ligand | 1 µM | remaining binding | 100% |
| Cc1ccc(C(=O)NCc2ccsc2)cc1C#Cc1cn(C(C)C)c2ncnc(N)c12 | TEK | enzyme activity, inhibitor | 1 µM | activity vs control | 6% |
| Cc1[nH]c(/C=C2\C(=O)Nc3ccc(F)cc32)c(C)c1C(=O)N[C@H]1CCN(C(=O)N(C)C)C1 | TEK | enzyme activity, inhibitor | 0.1 µM | remaining activity | 94% |
| CCc1ccccc1C(=O)Nc1n[nH]c2c(C)c(F)c(C3C(C#N)=C(C)N(C)C(C)=C3C#N)cc12 | TEK | cell-free assay, competition with immobilised ligand | 1 µM | remaining binding | 91% |
| CCCOc1ccc(OC)c(F)c1C(=O)c1ccc(C(=O)N[C@@H]2CNC[C@H]2NC(=O)c2ccc3[nH]ncc3c2)cc1 | TEK R849W | enzyme activity, inhibitor | 10 µM | remaining activity | 46% |
| CC(C)(O)[C@H]1CC[C@H](Nc2ccc3ncc(-c4cccc(C(F)(F)F)c4)n3n2)CC1 | TEK | enzyme activity, inhibitor | 1 µM | remaining activity | 89% |
| Cc1cc(NC(=O)c2cccc3cc(-c4cccc5[nH]nc(N)c45)ccc23)ccc1F | Angiopoietin-1 receptor (TEK, Homo sapiens, UniProt Q02763, Y897S) | enzyme activity, inhibitor | 0.1 µM | activity vs control | 103% |
| O=C1Nc2ccc(Cl)cc2C1=Cc1cc(Cl)c(O)c(Cl)c1 | TEK | cell-free assay | 0.5 µM | remaining signal | 93% |
| CCN(CC)c1ccc(C2=NNC(=O)CC2C)cc1[N+](=O)[O-] (stereo not drawn) | TEK | enzyme activity, inhibitor | 10 µM | remaining activity | 24% |
| CC(C)(C)c1nc(-c2cccc(NS(=O)(=O)c3c(F)cccc3F)c2F)c(-c2ccnc(N)n2)s1 | TEK | enzyme activity, inhibitor, radiometric | 1 µM | remaining activity | 58% |
| CN([C@@H]1CCc2c(CC(=O)O)c3cc(S(C)(=O)=O)ccc3n2C1)S(=O)(=O)c1ccc(F)cc1 | TEK | cell-free assay, competition with immobilised ligand | 1 µM | remaining binding | 88% |
| O=C(Nc1cnn(-c2csc(C(=O)NC3COC3)c2)c1)Nc1c(F)cccc1Cl | TEK | enzyme activity, inhibitor | 5 µM | remaining activity | 105% |
| CCN(CC)CCNC(=O)c1c(C)[nH]c(/C=C2\C(=O)Nc3ccc(F)cc32)c1C | TEK | enzyme activity, inhibitor | 0.3 µM | inhibition | -2% |
| COc1cc(/C=C/C(=O)CC(=O)/C=C/c2ccc(O)c(OC)c2)ccc1O | TEK | enzyme activity, inhibitor | 1 µM | activity vs control | 112% |
| Cc1cnc(NC2CCOCC2)nc1-n1cnc(C(=O)NC(CN)c2cc(F)cc(Cl)c2)c1 (stereo not drawn) | TEK | enzyme activity, inhibitor, radiometric | 1 µM | remaining activity | 105% |
| Cc1ccc(NC(=O)c2ccc(CN3CCN(C)CC3)cc2)cc1Nc1nc(-c2cccnc2)cs1 | TEK | cell-free assay | 0.5 µM | remaining signal | 97.2% |
| CCCOc1ccc([C@H]2[C@H](C(=O)O)[C@@H](c3ccc4c(c3)OCO4)CN2CC(=O)Nc2c(CC)cccc2CC)cc1 | TEK | cell-free assay, competition with immobilised ligand | 1 µM | remaining binding | 100% |
| Cc1ccc(NC(=O)c2ccc(C)c(C(F)(F)F)c2)cc1C#Cc1nn(C2CCC(O)CC2)c2ncnc(N)c12 (stereo not drawn) | TEK R849W | cell-free assay | 10 µM | remaining signal | 0% |
| O=C(CSc1nc2nccnc2c(=O)n1CCc1ccccc1)Nc1nccs1 | TEK | enzyme activity, inhibitor | 10 µM | inhibition | 6% |
| CC(=O)N1CCC(c2ccc(C(=O)NC3=NCCN3)cc2C(F)(F)F)CC1 | TEK | cell-free assay, competition with immobilised ligand | 1 µM | remaining binding | 100% |
